Calls of active or inactive are those of the source. The rule behind the calls is not given here.
What was measured:
D(2) dopamine receptor [1] = target: T1, D(2) dopamine receptor (Homo sapiens, UniProt P14416); test: Agonist activity at D2 long receptor (unknown origin) expressed in CHOK1 cells assessed as beta-arrestin recruitment up to 30 uM after 90 mins by DiscoveRx PathHunter assay; format: cell-based
Summary of the method: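 Agonist mode in CHO-K1 cells expressing D2R long isoform fused to a β-galactosidase fragment, with β-arrestin-2 carrying the complementary fragment. Compound in PBS plus 0.2 μM sodium metabisulfite was preincubated 90 min at 37°C. PathHunter reagent was then added for 30 min at RT and luminescence read. RLU were normalized to the response at maximal dopamine.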

Homo sapiens = species on record: Homo sapiens; test: Selectivity ratio of Ki for human D2 receptor to Ki for human D3 receptor
Summary of the method: (§1)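 Membranes from HEK293 cells stably expressing hD2R (long) or hD3R, 10 μg protein per tube, were incubated with 0.4 nM [3H]N-methylspiperone in EBSS with 0.2 mM sodium metabisulfite. Compound was tested over 13 half-log steps, 10 μM to 10 pM, in triplicate for 1 h at RT. Nonspecific binding was set with 10 μM (+)-butaclamol. Bound ligand was collected on PEI-soaked GF/B filters and counted by scintillation. Ki came from Cheng-Prusoff, at least 3 experiments.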

D(2) dopamine receptor [2] = target: T1, D(2) dopamine receptor; test: Displacement of [3H]N-methylspiperone from human D2L receptor expressed in HEK293 cell membranes after 1 hr by liquid scintillation counting analysis; summary of the method: as §1
D(3) dopamine receptor [3] = target: T2, D(3) dopamine receptor (Homo sapiens, UniProt P35462)
T2 sequence (P35462 whole entry): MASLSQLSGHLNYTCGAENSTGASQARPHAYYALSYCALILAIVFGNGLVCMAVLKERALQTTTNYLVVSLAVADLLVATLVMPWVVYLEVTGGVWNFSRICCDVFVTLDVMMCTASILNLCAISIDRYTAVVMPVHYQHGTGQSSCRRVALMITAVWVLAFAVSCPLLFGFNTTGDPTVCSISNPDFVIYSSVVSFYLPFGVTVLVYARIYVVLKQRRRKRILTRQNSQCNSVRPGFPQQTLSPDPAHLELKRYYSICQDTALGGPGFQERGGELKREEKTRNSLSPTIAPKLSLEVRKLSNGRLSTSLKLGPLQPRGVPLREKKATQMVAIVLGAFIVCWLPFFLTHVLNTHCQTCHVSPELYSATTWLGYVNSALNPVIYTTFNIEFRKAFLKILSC

D(2) dopamine receptor [4] = target: T1, D(2) dopamine receptor; test: Antagonist activity at D2 long receptor (unknown origin) expressed in CHOK1 cells assessed as inhibition of dopamine induced beta-arrestin recruitment after 90 mins by DiscoveRx PathHunter assay; format: cell-based
D(3) dopamine receptor [5] = target: T2, D(3) dopamine receptor; test: Displacement of [3H]N-methylspiperone from human D3 receptor expressed in HEK293 cell membranes after 1 hr by liquid scintillation counting analysis

T1 sequence (P14416 whole entry, the tested form may be a part, canonical isoform): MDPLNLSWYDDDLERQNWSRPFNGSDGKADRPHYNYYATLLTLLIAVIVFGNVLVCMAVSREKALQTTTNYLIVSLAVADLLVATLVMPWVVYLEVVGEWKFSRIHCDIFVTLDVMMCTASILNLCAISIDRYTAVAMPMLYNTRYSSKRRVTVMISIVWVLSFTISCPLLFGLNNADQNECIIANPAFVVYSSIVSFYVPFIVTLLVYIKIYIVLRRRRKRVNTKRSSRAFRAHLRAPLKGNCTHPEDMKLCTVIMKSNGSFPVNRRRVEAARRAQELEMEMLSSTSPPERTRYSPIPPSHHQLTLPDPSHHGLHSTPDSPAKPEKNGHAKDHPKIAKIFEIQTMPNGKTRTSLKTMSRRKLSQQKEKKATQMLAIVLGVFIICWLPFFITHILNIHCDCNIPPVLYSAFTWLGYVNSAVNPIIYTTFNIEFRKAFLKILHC

SMILES	Activity (D(2) dopamine receptor [1])	Ratio Ki (Homo sapiens)	Ki (D(2) dopamine receptor [2])	pKb (D(3) dopamine receptor [3])	Kb (D(2) dopamine receptor [4])	pKb (D(2) dopamine receptor [4])	Ki (D(3) dopamine receptor [5])
N#Cc1ccc2c(c1)CNCC2	inactive	7.5	11.4 µM	5.49	4.27 µM	5.37	1.52 µM
N#Cc1cccc(N2CCNCC2)c1	inactive	8.4	4.89 µM	5.42	2.09 µM	5.68	0.581 µM
N#Cc1ccc2c(c1)CCN(CC[C@H]1CC[C@H](NC(=O)c3ccnc4ccccc34)CC1)C2	inactive						

From ChEMBL document CHEMBL4052607 (J Med Chem, 2017)
